{"source": "ChEMBL document CHEMBL1134640", "about": "“A novel series of highly potent benzimidazole-based microsomal triglyceride transfer protein inhibitors” (J Med Chem, 2001)", "key": {"[1]": {"target": "T1, Microsomal triglyceride transfer protein large subunit (Homo sapiens, UniProt P55157)", "T1 sequence (P55157 whole entry)": "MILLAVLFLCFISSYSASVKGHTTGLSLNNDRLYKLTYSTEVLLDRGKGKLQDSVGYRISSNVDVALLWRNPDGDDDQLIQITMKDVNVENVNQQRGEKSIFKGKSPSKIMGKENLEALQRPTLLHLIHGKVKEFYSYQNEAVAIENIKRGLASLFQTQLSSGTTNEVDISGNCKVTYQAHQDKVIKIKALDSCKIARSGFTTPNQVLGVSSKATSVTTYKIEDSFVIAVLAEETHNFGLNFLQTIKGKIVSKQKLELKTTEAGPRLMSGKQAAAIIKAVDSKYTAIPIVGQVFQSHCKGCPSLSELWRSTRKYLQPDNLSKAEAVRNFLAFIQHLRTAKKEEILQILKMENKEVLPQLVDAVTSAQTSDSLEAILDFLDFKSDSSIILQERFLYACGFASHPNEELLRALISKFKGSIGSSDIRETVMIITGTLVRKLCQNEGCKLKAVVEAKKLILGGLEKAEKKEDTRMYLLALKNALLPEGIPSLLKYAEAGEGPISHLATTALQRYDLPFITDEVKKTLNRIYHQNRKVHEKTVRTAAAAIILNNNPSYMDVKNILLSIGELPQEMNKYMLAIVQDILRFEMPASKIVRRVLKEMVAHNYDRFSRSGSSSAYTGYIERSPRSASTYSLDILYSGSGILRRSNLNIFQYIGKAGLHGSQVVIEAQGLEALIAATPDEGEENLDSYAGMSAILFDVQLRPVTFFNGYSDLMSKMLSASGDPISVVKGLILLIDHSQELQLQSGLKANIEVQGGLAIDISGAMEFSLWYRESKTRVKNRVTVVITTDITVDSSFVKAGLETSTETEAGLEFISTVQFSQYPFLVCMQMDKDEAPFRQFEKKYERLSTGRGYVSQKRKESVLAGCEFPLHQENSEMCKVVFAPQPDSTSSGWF", "assay": "In vitro inhibition of human Microsomal Triglyceride Transfer Protein, (triglyceride transfer assay)"}, "[2]": {"target": "T1, Microsomal triglyceride transfer protein large subunit", "assay": "(§1) In vitro inhibition of human microsomal triglyceride transfer protein in HepG2 cells using apoB secretion assay", "assay_type": "cell-based"}, "[3]": {"assay": "PlasmaTC lowering was determined in standard-diet-fed cynomolgus monkeys after 16h of postdosing of at 0.3 mg/kg", "assay_type": "functional, Cercopithecidae", "summary_of_the_method": "(§2)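 Cynomolgus monkeys on standard diet received oral dosing once daily for 7 days. Plasma TC was measured 16 h postdosing. Values are percent lowering at a stated dose (mg/kg), or ED50, the dose producing 50% TC lowering.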"}, "[4]": {"assay": "PlasmaTC lowering was determined in standard-diet-fed cynomolgus monkeys after 16h of postdosing of at 1.25 mg/kg", "assay_type": "functional, Cercopithecidae", "summary_of_the_method": "as §2"}, "[5]": {"assay": "Dose required for 50% lowering of plasma TC in standard-diet-fed cynomolgus monkeys 16h postdosing.", "assay_type": "functional", "settings": "Cercopithecidae", "summary_of_the_method": "as §2"}, "[6]": {"assay": "Dose required for 50% lowering of plasma TC in standard-diet-fed golden Syrian hamsters 16h postdosing.", "assay_type": "functional", "summary_of_the_method": "(§3)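 Golden Syrian hamsters on standard diet were dosed orally once daily for 3 days. Plasma total cholesterol was measured 16 h after dosing. Values are percent TC lowering at a given dose (mg/kg), or ED50, the dose giving 50% plasma TC lowering.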"}, "[7]": {"assay": "PlasmaTC lowering was determined in standard-diet-fed cynomolgus monkeys after 16h of postdosing of at 1 mg/kg", "assay_type": "functional, Cercopithecidae", "summary_of_the_method": "as §2"}, "[8]": {"assay": "PlasmaTC lowering was determined in standard-diet-fed cynomolgus monkeys after 16h of postdosing of at 0.1 mg/kg", "assay_type": "functional, Cercopithecidae", "summary_of_the_method": "as §2"}, "[9]": {"assay": "ED50 represents dose required for 50% lowering of plasma TC in standard-diet-fed golden Syrian hamsters 16h postdosing.", "settings": "Mesocricetus auratus"}, "[10]": {"assay": "PlasmaTC lowering was determined in standard-diet-fed cynomolgus monkeys after 16h of postdosing of at 5 mg/kg", "assay_type": "functional, Cercopithecidae", "summary_of_the_method": "as §2"}, "[11]": {"assay": "PlasmaTC lowering was determined in standard-diet-fed cynomolgus monkeys after 16h of postdosing of at 2.5 mg/kg", "assay_type": "functional, Cercopithecidae", "summary_of_the_method": "as §2"}, "[12]": {"target": "T1, Microsomal triglyceride transfer protein large subunit", "assay": "In vitro inhibition of human Microsomal Triglyceride Transfer Protein (triglyceride transfer assay)"}, "[13]": {"assay": "TC lowering at dose was measured as % lowering of plasma TC in standard-diet-fed cynomolgus monkeys 16h postdosing.", "assay_type": "functional, Cercopithecidae", "summary_of_the_method": "as §2"}, "Mesocricetus auratus [14]": {"tested_on": "Mesocricetus auratus", "assay": "TC lowering at 8 mg/kg was measured as % lowering of plasma TC in standard-diet-fed golden Syrian hamsters 16h postdosing."}, "Mesocricetus auratus [15]": {"tested_on": "Mesocricetus auratus", "assay": "PlasmaTC lowering was determined in standard-diet-fed after 16h of postdosing of at 15 mg/kg in golden Syrian hamsters"}, "[16]": {"assay": "PlasmaTC lowering was determined in standard-diet-fed cynomolgus monkeys after 16h of postdosing at 5 mg/kg", "assay_type": "functional, Cercopithecidae", "summary_of_the_method": "as §2"}, "[17]": {"assay": "PlasmaTC lowering was determined in standard-diet-fed cynomolgus monkeys after 16h of postdosing at 10 mg/kg", "assay_type": "functional, Cercopithecidae", "summary_of_the_method": "as §2"}, "[18]": {"assay": "Dose required for 50% lowering of plasma TC in standard-diet-fed golden Syrian hamsters 16h postdosing", "assay_type": "functional", "summary_of_the_method": "as §3"}, "[19]": {"assay": "Dose required for 50% lowering of plasma TC in standard-diet-fed cynomolgus monkeys", "assay_type": "functional", "settings": "Cercopithecidae", "summary_of_the_method": "as §2"}, "[20]": {"target": "T1, Microsomal triglyceride transfer protein large subunit", "assay": "In vitro inhibition of human microsomal triglyceride transfer protein using triglyceride transfer assay"}, "[21]": {"assay": "PlasmaTC lowering was determined in standard-diet-fed cynomolgus monkeys after 16h of postdosing at 2.5 mg/kg", "assay_type": "functional, Cercopithecidae", "summary_of_the_method": "as §2"}, "[22]": {"assay": "PlasmaTC lowering was determined in standard-diet-fed cynomolgus monkeys after 16h of postdosing at 1.25 mg/kg", "assay_type": "functional, Cercopithecidae", "summary_of_the_method": "as §2"}, "[23]": {"target": "T1, Microsomal triglyceride transfer protein large subunit", "assay": "as §1", "assay_type": "functional, cell-based"}, "Mesocricetus auratus [24]": {"tested_on": "Mesocricetus auratus", "assay": "50% lowering of plasma TC in standard-diet-fed golden Syrian hamsters 16h postdosing. 15 mg/kg required for"}}, "data": [{"molecule": "Cc1ccc2c(nc(C)n2CCCCC2(C(=O)NCC(F)(F)F)c3ccccc3-c3ccccc32)c1NC(=O)c1ccccc1-c1ccc(C(F)(F)F)cc1", "values": [{"measurement": "IC50", "setting": "[1]", "result": 1, "unit": "nM"}, {"measurement": "IC50", "setting": "[2]", "result": 0.03, "unit": "nM"}, {"measurement": "TC lowering", "setting": "[3]", "result": -43, "unit": "%"}, {"measurement": "TC lowering", "setting": "[4]", "result": -83, "unit": "%"}, {"measurement": "ED50", "setting": "[5]", "result": 0.38, "unit": "mg/kg"}, {"measurement": "ED50", "setting": "[6]", "result": 0.28, "unit": "mg/kg"}, {"measurement": "TC lowering", "setting": "[7]", "result": -76, "unit": "%"}, {"measurement": "TC lowering", "setting": "[8]", "result": -28, "unit": "%"}]}, {"molecule": "O=C(Nc1cccc2c1ncn2CCCCC1(C(=O)NCC(F)(F)F)c2ccccc2-c2ccccc21)c1ccccc1-c1ccc(C(F)(F)F)cc1", "values": [{"measurement": "IC50", "setting": "[2]", "result": 0.24, "unit": "nM"}, {"measurement": "ED50", "setting": "[9]", "result": 12, "unit": "mg/kg"}, {"measurement": "TC lowering", "setting": "[10]", "result": -52, "unit": "%"}, {"measurement": "TC lowering", "setting": "[11]", "result": -19, "unit": "%"}, {"measurement": "IC50", "setting": "[12]", "result": 5, "unit": "nM"}]}, {"molecule": "Cc1nc2c(NC(=O)c3ccccc3-c3ccc(C(F)(F)F)cc3)cccc2n1CCCCC1(C(=O)NCC(F)(F)F)c2ccccc2-c2ccccc21", "values": [{"measurement": "IC50", "setting": "[1]", "result": 1, "unit": "nM"}, {"measurement": "IC50", "setting": "[2]", "result": 0.15, "unit": "nM"}, {"measurement": "TC lowering", "setting": "[4]", "result": -51, "unit": "%"}, {"measurement": "TC lowering", "setting": "[10]", "result": -80, "unit": "%"}, {"measurement": "ED50", "setting": "[6]", "result": 2.5, "unit": "mg/kg"}]}, {"molecule": "CC(C)c1nc2c(NC(=O)c3ccccc3-c3ccc(C(F)(F)F)cc3)cccc2n1CCCCC1(C(=O)NCC(F)(F)F)c2ccccc2-c2ccccc21", "values": [{"measurement": "IC50", "setting": "[1]", "result": 4, "unit": "nM"}, {"measurement": "IC50", "setting": "[2]", "result": 0.06, "unit": "nM"}, {"measurement": "TC lowering", "setting": "[13]", "result": -39, "unit": "%"}, {"measurement": "TC lowering", "setting": "Mesocricetus auratus [14]", "result": -60, "unit": "%"}]}, {"molecule": "O=C(Nc1cccc2c1ncn2CCCC1(C(=O)NCC(F)(F)F)c2ccccc2-c2ccccc21)c1ccccc1-c1ccc(C(F)(F)F)cc1", "values": [{"measurement": "IC50", "setting": "[1]", "result": 10, "unit": "nM"}, {"measurement": "TC lowering", "setting": "Mesocricetus auratus [15]", "result": -11, "unit": "%"}]}, {"molecule": "O=C(NC1CCN(CCCCC2(C(=O)NCC(F)(F)F)c3ccccc3-c3ccccc32)CC1)c1ccccc1-c1ccc(C(F)(F)F)cc1", "note": "[LOMITAPIDE]", "values": [{"measurement": "TC lowering", "setting": "[16]", "result": -74, "unit": "%"}, {"measurement": "TC lowering", "setting": "[17]", "result": -88, "unit": "%"}, {"measurement": "ED50", "setting": "[18]", "result": 2.3, "unit": "mg/kg"}, {"measurement": "ED50", "setting": "[19]", "result": 2, "unit": "mg/kg"}, {"measurement": "IC50", "setting": "[20]", "result": 8, "unit": "nM"}, {"measurement": "TC lowering", "setting": "[21]", "result": -65, "unit": "%"}, {"measurement": "TC lowering", "setting": "[22]", "result": -35, "unit": "%"}, {"measurement": "IC50", "setting": "[23]", "result": 0.8, "unit": "nM"}]}, {"molecule": "Cc1ccc2c(ncn2CCCCC2(C(=O)NCC(F)(F)F)c3ccccc3-c3ccccc32)c1NC(=O)c1ccccc1-c1ccc(C(F)(F)F)cc1", "values": [{"measurement": "IC50", "setting": "[1]", "result": 1, "unit": "nM"}, {"measurement": "IC50", "setting": "[2]", "result": 0.02, "unit": "nM"}, {"measurement": "TC lowering", "setting": "[11]", "result": -68, "unit": "%"}, {"measurement": "ED50", "setting": "[6]", "result": 3.8, "unit": "mg/kg"}]}, {"molecule": "CCCc1nc2c(NC(=O)c3ccccc3-c3ccc(C(F)(F)F)cc3)cccc2n1CCCCC1(C(=O)NCC(F)(F)F)c2ccccc2-c2ccccc21", "values": [{"measurement": "IC50", "setting": "[1]", "result": 2, "unit": "nM"}, {"measurement": "TC lowering", "setting": "Mesocricetus auratus [24]", "result": -44, "unit": "%"}]}]}
